Measurements published in ChEMBL document CHEMBL4732262, “Identification of two novel thiophene analogues as inducers of autophagy mediated cell death in breast cancer cells” (Bioorg Med Chem, 2021).
The source made the active and inactive calls. No cut-off for these calls is given here.

Tests used:
MDA-MB-231 [1] = assay: Cytotoxicity against human MDA-MB-231 cells assessed as reduction in cell viability after 24 hrs by MTT assay; type: functional, cell-based; details: MDA-MB-231, 24 h
Outline: (§1)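 Cells seeded ~5 × 10^3 per well in 96-well plates, exposed to 0–40 µM for 24 h. MTT added at 0.5 mg/ml for 3 h, formazan dissolved in DMSO, absorbance read at 540 nm. IC50 taken from plotted curves. Duplicate wells, two independent repeats. MCF7 grown in DMEM, MDA-MB-231 in RPMI, both with 10% FBS at 37 °C and 5% CO2.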

MCF7 [2] = assay: Cytotoxicity against human MCF7 cells assessed as reduction in cell viability after 24 hrs by MTT assay; type: functional, cell-based; details: MCF7, 24 h; outline: as §1
MCF7 [3] = assay: Induction of apoptosis in human MCF7 cells assessed as early apoptotic cells at 2.5 uM after 24 hrs by annexin V-FITC/Propidium iodide staining based flow cytometric analysis (reference value: 3.94%); type: functional
MDA-MB-231 [4] = assay: Induction of apoptosis in human MDA-MB-231 cells assessed as late apoptotic cells at 2.5 uM after 24 hrs by annexin V-FITC/Propidium iodide staining based flow cytometric analysis (reference value: 0.08%); type: functional
MCF7 [5] = assay: Induction of autophagy in human MCF7 cells assessed as increase in Bcl2L11 mRNA expression at 2.5 uM after 24 hrs by RT-PCR analysis; type: functional, cell-based
Outline: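 MCF7 cells given 2.5 µM or DMSO for 24 h. Total RNA extracted with TRIzol and reverse-transcribed, then SYBR Green qPCR across 34 autophagy-regulatory genes (95 °C 10 min; 40 cycles of 95 °C 15 s and 60 °C 1 min). Relative expression by 2^-ΔΔCt against housekeeping genes and DMSO control, shown as log2. Two independent experiments.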

MCF7 [6] = assay: Induction of autophagy in human MCF7 cells assessed as increase in LC3-2 to LC3-1 protein ratio at 2.5 uM after 24 hrs by Western blot analysis; type: functional, cell-based
Outline: (§2)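 MCF7 cells (~5 × 10^6) left untreated (DMSO control) or exposed to 2.5 µM compound for 24 h. Lysed in RIPA buffer, probed overnight at 4 °C, then given infrared-tagged secondary antibodies for 1 h at 37 °C and imaged by infrared scanning. LC3-II/I ratio and p62 taken by densitometry with GAPDH as loading control. Two independent experiments.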

MCF7 [7] = assay: Induction of autophagy in human MCF7 cells expressing GFP tagged LC3-2 assessed as increase in […] puncta formation at 2.5 uM after 24 hrs by confocal microscopic analysis; type: functional, cell-based
Outline: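 MCF7 cells (~1 × 10^6) at 70% confluency on glass-bottom dishes were transiently transfected with GFP-LC3 (Lipofectamine 3000). 24 h later they received 2.5 µM compound or DMSO for another 24 h. Nuclei were stained with Hoechst 33342 and lysosomes with LysoTracker Red DND-99, then imaged by live-cell confocal microscopy. LC3 puncta were counted in at least 10 cells from 3 fields. Two independent experiments.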

MCF7 [8] = assay: Induction of apoptosis in human MCF7 cells assessed as necrotic cells at 2.5 uM after 24 hrs by annexin V-FITC/Propidium iodide staining based flow cytometric analysis (reference value: 1.22%); type: functional
MCF7 [9] = assay: Induction of apoptosis in human MCF7 cells assessed as late apoptotic cells at 2.5 uM after 24 hrs by annexin V-FITC/Propidium iodide staining based flow cytometric analysis (reference value: 0.2%); type: functional
MDA-MB-231 [10] = assay: Induction of apoptosis in human MDA-MB-231 cells assessed as necrotic cells at 2.5 uM after 24 hrs by annexin V-FITC/Propidium iodide staining based flow cytometric analysis (reference value: 0.65%); type: functional
MDA-MB-231 [11] = assay: Induction of apoptosis in human MDA-MB-231 cells assessed as early apoptotic cells at 2.5 uM after 24 hrs by annexin V-FITC/Propidium iodide staining based flow cytometric analysis (reference value: 1.54%); type: functional
MCF7 [12] = assay: Induction of autophagy in human MCF7 cells assessed as increase in Beclin1 protein expression at 2.5 uM after 24 hrs by Western blot analysis; type: functional, cell-based
Outline: (§3)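 MCF7 or MDA-MB-231 cells given 2.5 µM or DMSO for 24 h, then lysed in RIPA buffer. Immunoblots probed overnight at 4 °C, followed by infrared-labelled secondary antibody for 1 h at 37 °C. Bands imaged and quantified densitometrically, with GAPDH as loading control. Representative of two independent experiments.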

MCF7 [13] = assay: Induction of apoptotic in human MCF7 cells assessed as increase in Bim protein expression at 2.5 uM after 24 hrs by Western blot analysis; type: functional, cell-based; outline: as §3
MCF7 [14] = assay: Induction of apoptosis in human MCF7 cells assessed as increase in cell death at 2.5 uM after 24 hrs by EtBr/AO staining based fluorescence microscopic method; type: functional
Outline: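 ~5 × 10^4 MCF7 cells on coverslips given 2.5 µM for 24 h, then PBS-washed and stained with 1:1 ethidium bromide/acridine orange (0.4 mg/ml each). Viewed by fluorescence microscopy, excitation 480 nm with a 515–530 nm barrier filter. Apoptotic, necrotic and viable cells scored from 200 cells per sample.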

MCF7 [15] = assay: Induction of autophagy in human MCF7 cells assessed as increase in p62 degradation at 2.5 uM after 24 hrs by Western blot analysis; type: functional, cell-based; outline: as §2
MCF7 [16] = assay: Induction of autophagy in human MCF7 cells assessed as LC3-2 to LC3-1 protein ratio at 2.5 uM after 24 hrs by Western blot analysis (reference value: 0.22 to 0.8); type: functional
MCF7 (Homo sapiens) = assay: Induction of apoptosis in human MCF7 cells assessed as increase in cell death at 2.5 uM after 24 hrs by EtBr/AO staining based fluorescence microscopic method
MDA-MB-231 [17] = assay: Cytotoxicity against human MDA-MB-231 cells assessed as reduction in cell viability at 100 uM after 24 hrs by MTT assay; type: functional, cell-based
MCF7 [18] = assay: Cytotoxicity against human MCF7 cells assessed as reduction in cell viability at 100 uM after 24 hrs by MTT assay; type: functional, cell-based

Structure (SMILES)	IC50 (MDA-MB-231 [1])	IC50 (MCF7 [2])	Activity (MCF7 [3])	Activity (MDA-MB-231 [4])	Activity (MCF7 [8])	Activity (MCF7 [9])	Activity (MDA-MB-231 [10])	Activity (MDA-MB-231 [11])	Ratio (MCF7 [16])	other results
O=C1C(=O)c2ccc3ccccc3c2-c2sccc21	15.6 µM	12.8 µM	–	–	–	–	–	–	–	–
COc1ccc2ccc3c(c2c1)-c1ccsc1C(=O)C3=O	6 µM	8.02 µM	4.39%	0.13%	1.85%	0.55%	1.19%	1.8%	11.1	Activity (MCF7 [5]): Active; Activity (MCF7 [6]): Active; Activity (MCF7 [7]): Active; Activity (MCF7 [12]): inactive; Activity (MCF7 [13]): Active; Activity (MCF7 [14]): Active; Activity (MCF7 [15]): Active; Activity (MCF7 (Homo sapiens)): Active
Cc1coc2c1C(=O)C(=O)c1c-2ccc2c1CCCC2(C)C [TANSHINONE IIA]	7.7 µM	7.79 µM	2.9%	0.34%	5.27%	0.31%	2.11%	9.23%	1.46	Activity (MCF7 [14]): Active; Activity (MCF7 (Homo sapiens)): Active
Cc1cc2c3c(ccc2s1)C(=O)C(=O)c1ccsc1-3	23.4 µM	17.5 µM	–	–	–	–	–	–	–	–
O=C1C(=O)c2c(ccc3ccccc23)-c2ccoc21	20.9 µM	14.4 µM	–	–	–	–	–	–	–	–
O=C1C(=O)c2occc2-c2c1ccc1ccccc21	17.4 µM	15.8 µM	–	–	–	–	–	–	–	–
Cc1cc2c3c(ccc2s1)C(=O)C(=O)c1sccc1-3	20.6 µM	14.6 µM	–	–	–	–	–	–	–	–
CCN(CC)CCCC(C)Nc1ccnc2cc(Cl)ccc12 (centres undefined)	–	–	–	–	–	–	–	–	–	Activity (MDA-MB-231 [17]): Active; Activity (MCF7 [18]): Active
Cc1coc2c1C(=O)C(=O)c1c-2ccc2c(C)cccc12 [TANSHINONE I]	7.96 µM	7.93 µM	14.3%	0.18%	3.63%	0.91%	3.56%	1.44%	0.61	–
